This note sets out measurements from ChEMBL document CHEMBL1154686, “Pyrazoline bearing benzimidazoles: search for anticancer agent” (2010).

Usually GI50 stands for the concentration that inhibits growth by half. Low readings indicate greater sensitivity of the cells, high ones lower sensitivity of the cells. For orientation: TGI means the concentration giving total growth inhibition. A high value points to less potent growth arrest.

Bounds are passed on as bounds.

What all share (format): functional
The subject of one assay is CCRF-CEM. Kind of assay: Growth inhibition of human CCRF-CEM cells after 48 hrs by SRB assay. Summed up:
(§1)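 Suspension leukemia lines were run in the NCI-60 SRB format. Cells were plated at 5,000–40,000 cells/well and pre-incubated 24 h at 37 °C, 5% CO₂, with time-zero plates fixed at drug addition. Drug exposure in DMSO-derived dilutions lasted 48 h. Settled cells were fixed with 80% TCA (final 16%), stained with 0.4% SRB, solubilized in 10 mM trizma base, and read at 515 nm. Percent growth was taken relative to the time-zero and control readings.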

The subject of the next assay is 786-0. Kind of assay: Growth inhibition of human 786-0 cells after 48 hrs by SRB assay. Particulars: 786-0, 48 h. An outline of the steps:
(§2)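 NCI-60 panel protocol with adherent lines. Cells were seeded at 5,000–40,000 cells/well, depending on doubling time, and pre-incubated 24 h at 37 °C, 5% CO₂. Time-zero plates were TCA-fixed at drug addition. Drugs were dissolved in DMSO and exposed for 48 h. Cells were fixed with cold TCA (final 10%) for 60 min at 4 °C, stained with 0.4% SRB in 1% acetic acid for 10 min, solubilized with 10 mM trizma base, and read at A515.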
(The SRB assay estimates cell density from bound dye.)

Another assay deals with RPMI-8226. Nature of the assay: Growth inhibition of human RPMI8226 cells after 48 hrs by SRB assay. The following applies: RPMI-8226, 48 h. Summed up: as §1
Another assay deals with NCI-H322M. Nature of the assay: Growth inhibition of human NCI-H322M cells after 48 hrs by SRB assay. Summed up:
as §2

The test system of another assay is KM12. Nature of the assay: Growth inhibition of human KM12 cells after 48 hrs by SRB assay. Particulars: KM12, 48 h. An outline of the steps:
as §2

Setting [1] is: read-out: LC50 (the source's name).

Take `COc1ccc(C2CC(c3nc4ccccc4[nH]3)=NN2c2ccccc2)cc1OC` (stereo not given): the GI50 was 2.23 µM with CCRF-CEM; 24.2 µM in the assay on 786-0; 2.76 µM in the assay with RPMI-8226; 21.3 µM with NCI-H322M; 5.14 µM with KM12. For the same molecule, the TGI with CCRF-CEM was 6.82 µM; in the assay with 786-0, greater than 100 µM; in the assay with RPMI-8226, 10.3 µM; in the assay on NCI-H322M, greater than 100 µM; with KM12, 19.5 µM. The CC50 is 88.7 µM with CCRF-CEM (setting [1]); greater than 100 µM in the assay on 786-0 (setting [1]); 76.6 µM in the assay on RPMI-8226 (setting [1]); greater than 100 µM in the assay on NCI-H322M (setting [1]); 52.2 µM with KM12 (setting [1]).
